Source: ChEMBL document CHEMBL1133729, “Design, synthesis, and structure-activity relationships of phthalimide-phenylpiperazines: a novel series of potent and selective alpha(1)(a)-adrenergic receptor antagonists” (J Med Chem, 2000)

Experiments:
[1] = molecular target: 5-hydroxytryptamine receptor 7 (Homo sapiens, UniProt P34969); assay: Compound at 1 uM was tested for the inhibition of radioligand [3H]LSD binding to recombinant human 5-hydroxytryptamine 7 receptor
Procedure, shortened: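 Human 5-HT7 expressed in CHO cells; [3H]LSD, 120 min at 37 °C, pH 7.4 Tris-HCl/NaCl/EDTA; 5 μM 5-HT for nonspecific binding. Compound at 1 μM, duplicate determinations of percent inhibition; filtration, scintillation counting.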

[2] = molecular target: T1, Alpha-1D adrenergic receptor (Homo sapiens, UniProt P25100); assay: Binding affinity towards cloned human alpha-1D adrenergic receptor was determined using [125]-HEAT as radioligand
T1 sequence (P25100 whole entry): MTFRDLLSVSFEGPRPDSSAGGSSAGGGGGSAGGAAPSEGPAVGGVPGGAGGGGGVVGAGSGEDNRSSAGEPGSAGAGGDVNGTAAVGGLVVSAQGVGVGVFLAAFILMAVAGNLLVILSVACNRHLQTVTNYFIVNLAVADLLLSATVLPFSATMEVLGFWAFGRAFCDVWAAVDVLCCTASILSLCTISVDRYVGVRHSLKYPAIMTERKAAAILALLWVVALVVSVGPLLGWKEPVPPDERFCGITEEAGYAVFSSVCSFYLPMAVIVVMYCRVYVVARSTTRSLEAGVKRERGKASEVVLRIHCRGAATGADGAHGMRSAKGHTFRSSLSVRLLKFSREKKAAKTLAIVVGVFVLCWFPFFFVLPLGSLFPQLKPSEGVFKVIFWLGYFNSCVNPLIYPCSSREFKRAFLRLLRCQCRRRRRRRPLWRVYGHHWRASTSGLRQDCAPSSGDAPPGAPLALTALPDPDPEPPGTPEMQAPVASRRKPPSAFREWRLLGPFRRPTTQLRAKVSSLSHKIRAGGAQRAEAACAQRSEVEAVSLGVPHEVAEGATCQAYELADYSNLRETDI
Procedure, shortened: (§1)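 Human α1a, α1b and α1d cDNAs transiently expressed in COS-1 cells (DEAE-dextran); membranes harvested 72 h post-transfection. Competition versus 50 pM [125I]HEAT (final), 0.1 pM–10 μM test compound in half-log steps, in TNE buffer pH 7.4. Membrane protein 0.1 μg (α1a, α1b) or 2.6 μg (α1d); 1 h at 25 °C. Filtration, scintillation counting; Ki = IC50/(1 + [L]/Kd). Ratios are subtype Ki over α1a Ki.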

[3] = molecular target: T2, Alpha-2C adrenergic receptor (Homo sapiens) (UniProt P18825); assay: Compound at 1 uM was tested for the inhibition of radioligand [3H]MK-912 binding to recombinant human alpha-2C adrenergic receptor
T2 sequence (whole entry): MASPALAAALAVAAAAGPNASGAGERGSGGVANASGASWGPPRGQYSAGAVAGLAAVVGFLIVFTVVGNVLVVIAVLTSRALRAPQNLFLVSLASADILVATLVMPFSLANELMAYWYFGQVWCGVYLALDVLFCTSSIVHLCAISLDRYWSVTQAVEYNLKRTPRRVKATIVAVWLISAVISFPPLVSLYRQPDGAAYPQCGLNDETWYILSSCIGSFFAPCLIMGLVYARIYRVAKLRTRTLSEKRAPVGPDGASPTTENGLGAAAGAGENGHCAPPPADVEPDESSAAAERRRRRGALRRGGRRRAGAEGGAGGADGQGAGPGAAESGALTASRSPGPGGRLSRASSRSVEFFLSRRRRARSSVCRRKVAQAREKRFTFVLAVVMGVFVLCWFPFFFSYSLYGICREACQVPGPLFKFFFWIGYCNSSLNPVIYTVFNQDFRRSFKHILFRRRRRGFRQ
Procedure, shortened: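 Recombinant human α2a or α2c receptors in CHO cell membranes; [3H]MK912, 60 min at 25 °C in 50 mM Tris-HCl, 150 mM NaCl, 5 mM EDTA, pH 7.4; WB4101 (10 μM) for nonspecific binding. Percent inhibition at 1 μM in duplicate; filtration, scintillation counting.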

[4] = molecular target: T3, Alpha-1A adrenergic receptor (Homo sapiens, UniProt P35348); assay: Binding affinity towards cloned human alpha-1A adrenergic receptor was determined using [125]-HEAT as radioligand
T3 sequence (P35348 whole entry): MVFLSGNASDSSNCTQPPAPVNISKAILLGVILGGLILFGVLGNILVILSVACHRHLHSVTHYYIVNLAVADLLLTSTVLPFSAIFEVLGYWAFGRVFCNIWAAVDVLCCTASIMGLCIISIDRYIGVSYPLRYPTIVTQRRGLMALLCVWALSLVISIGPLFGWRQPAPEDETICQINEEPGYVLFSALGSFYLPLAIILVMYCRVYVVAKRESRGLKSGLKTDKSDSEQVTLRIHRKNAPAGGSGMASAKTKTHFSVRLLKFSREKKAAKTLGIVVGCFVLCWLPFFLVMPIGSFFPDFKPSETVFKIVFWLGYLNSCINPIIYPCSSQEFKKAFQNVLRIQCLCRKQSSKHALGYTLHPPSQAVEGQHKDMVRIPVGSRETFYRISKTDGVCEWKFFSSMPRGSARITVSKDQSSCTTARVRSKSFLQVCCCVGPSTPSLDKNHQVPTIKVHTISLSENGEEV

D(2) dopamine receptor = D(2) dopamine receptor (Homo sapiens, UniProt P14416); assay: Compound at 1 uM was tested for the inhibition of radioligand [3H]spiperone binding to recombinant human Dopamine receptor D2S
Procedure, shortened: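 Human D2S in CHO membranes; [3H]spiperone, 37 °C for 120 min in 50 mM Tris-HCl, 150 mM NaCl, 5 mM EDTA, pH 7.4; 10 μM haloperidol for nonspecific binding. Percent inhibition at 1 μM, duplicate; filtration, scintillation counting.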

[5] = molecular target: Histamine H1 receptor (Cavia porcellus) (UniProt P31389); assay: Compound at 1 uM was tested for the inhibition of radioligand [3H]pyrilamine binding to central histamine H1 receptor in guinea pig brain
Procedure, shortened: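 Central H1 from guinea pig brain membranes; [3H]pyrilamine 25 °C for 60 min, pH 7.4 Tris-HCl/NaCl/EDTA buffer; 1 μM pyrilamine for nonspecific binding. Percent inhibition by compound at 1 μM, duplicate; filtered, scintillation counted.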

[6] = molecular target: Adrenergic receptors; alpha-1 A & B (Homo sapiens) (UniProt P35348+P35368); assay: Ratio of binding affinity towards Alpha1b to Alpha-1A; assay type: protein assay; procedure, shortened: as §1

Chain of D(2) dopamine receptor (P14416 whole entry): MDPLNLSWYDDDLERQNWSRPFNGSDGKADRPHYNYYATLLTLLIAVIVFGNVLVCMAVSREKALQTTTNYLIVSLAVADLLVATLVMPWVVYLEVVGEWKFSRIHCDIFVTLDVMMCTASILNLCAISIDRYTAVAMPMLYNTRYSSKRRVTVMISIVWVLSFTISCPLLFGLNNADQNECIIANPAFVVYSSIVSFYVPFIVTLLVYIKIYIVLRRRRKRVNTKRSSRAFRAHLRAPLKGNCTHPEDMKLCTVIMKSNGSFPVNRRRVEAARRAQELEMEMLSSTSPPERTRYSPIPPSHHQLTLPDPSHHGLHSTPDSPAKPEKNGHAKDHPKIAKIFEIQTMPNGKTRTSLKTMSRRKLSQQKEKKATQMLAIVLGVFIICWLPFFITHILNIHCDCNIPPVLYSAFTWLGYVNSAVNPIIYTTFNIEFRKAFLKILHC
Chain of 5-hydroxytryptamine receptor 7 (P34969 whole entry): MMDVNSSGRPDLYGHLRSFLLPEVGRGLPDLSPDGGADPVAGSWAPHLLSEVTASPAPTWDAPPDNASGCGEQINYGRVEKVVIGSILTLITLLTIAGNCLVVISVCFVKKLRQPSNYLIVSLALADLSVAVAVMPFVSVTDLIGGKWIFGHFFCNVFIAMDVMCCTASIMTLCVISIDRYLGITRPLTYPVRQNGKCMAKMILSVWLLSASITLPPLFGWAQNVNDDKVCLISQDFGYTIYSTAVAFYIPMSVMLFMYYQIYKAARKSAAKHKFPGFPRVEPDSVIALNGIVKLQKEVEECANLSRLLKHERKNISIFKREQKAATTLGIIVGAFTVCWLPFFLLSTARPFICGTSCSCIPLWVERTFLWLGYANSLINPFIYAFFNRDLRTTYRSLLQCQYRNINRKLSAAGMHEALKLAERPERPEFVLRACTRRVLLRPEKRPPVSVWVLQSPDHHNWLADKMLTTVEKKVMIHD
Chain of Histamine H1 receptor (Cavia porcellus) (P31389 whole entry): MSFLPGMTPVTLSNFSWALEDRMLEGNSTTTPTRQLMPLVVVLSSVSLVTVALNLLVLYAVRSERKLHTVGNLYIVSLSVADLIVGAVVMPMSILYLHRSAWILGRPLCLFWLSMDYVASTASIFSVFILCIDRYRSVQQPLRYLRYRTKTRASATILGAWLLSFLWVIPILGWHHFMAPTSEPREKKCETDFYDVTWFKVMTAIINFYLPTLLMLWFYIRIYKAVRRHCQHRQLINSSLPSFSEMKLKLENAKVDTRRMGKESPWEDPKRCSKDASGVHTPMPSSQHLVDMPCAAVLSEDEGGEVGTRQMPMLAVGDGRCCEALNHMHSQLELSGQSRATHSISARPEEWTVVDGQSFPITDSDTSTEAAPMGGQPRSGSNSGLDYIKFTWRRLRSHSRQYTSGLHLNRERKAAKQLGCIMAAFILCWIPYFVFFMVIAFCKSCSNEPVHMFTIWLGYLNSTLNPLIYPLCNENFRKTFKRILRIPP

inhibition [1] [%]	Ki [2] [nM]	inhibition [3] [%]	Ki [4] [nM]	inhibition (D(2) dopamine receptor) [%]	inhibition [5] [%]	Ratio [6]	Structure (SMILES)
92	16	76	0.11	87	97	3280	COc1ccc(N2C(=O)c3ccc(C(=O)NCCCN4CCN(c5ccccc5OC(C)C)CC4)cc3C2=O)cc1
95	37	83	0.16	94	97	> 12500	Cc1ccc(N2C(=O)c3ccc(C(=O)NCCCN4CCN(c5ccccc5OC(C)C)CC4)cc3C2=O)cc1

More lines, now with the values behind:

Structure (SMILES)	inhibition [1] [%]	Ki [2] [nM]	inhibition [3] [%]	Ki [4] [nM]	inhibition (D(2) dopamine receptor) [%]	inhibition [5] [%]	Ratio [6]
Cc1ccc(N2C(=O)c3ccc(C(=O)NC[C@H](O)CN4CCN(c5ccccc5OC(C)C)CC4)cc3C2=O)cc1	90	54	14	0.29	70	93	> 5690
CC(C)Oc1ccccc1N1CCN(C[C@@H](O)CNC(=O)c2ccc3c(c2)C(=O)N(c2ccc(N(C)C)cc2)C3=O)CC1	95	52	11	0.33	71	88	> 6060
CC(C)Oc1ccccc1N1CCN(CCCNC(=O)c2ccc3c(c2)C(=O)N(c2cccc(F)c2)C3=O)CC1	92	22	86	0.41	90	87	1180
CC(C)Oc1ccccc1N1CCN(C[C@@H](O)CNC(=O)c2ccc3c(c2)C(=O)N(c2cccc(F)c2)C3=O)CC1	95	190	8	1.02	51	95	> 1960
CCOc1ccccc1OCCN[C@H](C)Cc1ccc(OC)c(S(N)(=O)=O)c1 [TAMSULOSIN]	74	0.18	41	–	73	18	–
